We go through two molecules from ChEMBL document CHEMBL4334455, “Synthesis of Usnic Acid Derivatives and Evaluation of Their Antiproliferative Activity against Cancer Cells” (J Nat Prod, 2019).

Calls of active or inactive are those of the source. The rule behind the calls is not given here.

For experiment [1], the system named is MCF7. In words: Induction of cell cycle arrest in human MCF7 cells assessed as accumulation of cells at G0/G1 phase at 8.7 uM after 24 hrs by Propidium iodide staining based flow cytometric analysis (reference value: 47.8 +/- 0.42%). Type of experiment: functional.
Experiment [2] deals with MCF7. In words: Induction of cell cycle arrest in human MCF7 cells assessed as accumulation of cells at S phase at 8.7 uM after 24 hrs by Propidium iodide staining based flow cytometric analysis (reference value: 23.75 +/- 1.87%). Type of experiment: functional.
Experiment [3] has as its system MCF7. In words: Induction of cell cycle arrest in human MCF7 cells assessed as accumulation of cells at G2/M phase at 8.7 uM after 24 hrs by Propidium iodide staining based flow cytometric analysis (reference value: 27 +/- 2.97%). Type of experiment: functional. In general terms: In flow cytometry, cells or beads pass a laser one at a time.
Experiment [4] has as its system MCF7. Briefly: Anticlonogenic activity against human MCF7 cells assessed as reduction in colony formation at 2.9 to 11.6 uM incubated for 24 hrs followed by recovery period of 2 weeks by culturing cells in drug-free medium by crystal violet staining based assay. Type of experiment: functional, cell-based. Put shortly:
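Cells (1 × 10⁶) plated, after 24 h given fresh medium with derivative at 1, 2, 3 or 4 μg mL⁻¹ for 24 h; then trypsinized, counted, 8 × 10² replated into two plates in compound-free medium. After 2 weeks fixed with 6.0% glutaraldehyde, stained with 0.5% crystal violet; colonies of ≥50 cells counted. Mean ± SE of three experiments in duplicate.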

Experiment [5] relates to MCF7. Briefly: Induction of apoptosis in human MCF7 cells at 2.9 uM after 48 hrs by Annexin-V/7-AAD staining based flow cytometric analysis relative to control. Type of experiment: functional. Summed up:
(§1)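 MCF-7 cells treated 48 h, stained with annexin V and 7-AAD (Muse annexin V and dead cell kit), and apoptotic and necrotic fractions counted by flow cytometry. Mean ± SE of three independent experiments; ANOVA with Bonferroni post hoc test.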

For experiment [6], the system named is MCF7. In words: Induction of apoptosis in human MCF7 cell at 8.7 uM after 48 hrs by Annexin-V/7-AAD staining based flow cytometric analysis relative to control. Type of experiment: functional. Summed up:
as §1

In experiment [7] the test system is MCF7. Briefly: Induction of apoptosis in human MCF7 cells assessed as increase in cleaved PARP level at 8.7 uM after 24 hrs by immunoblot analysis relative to control. Type of experiment: functional. Put shortly:
(§2)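 Proteins run on SDS-PAGE, transferred to PVDF, blocked in 5% milk/PBS, primary antibody overnight at 4 °C (cleaved PARP, Bax, Bcl-2), secondary 1 h at room temperature. Reprobed for β-actin; densitometry corrected for loading.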
Background: In western blotting, separated proteins are transferred to a membrane and probed.

Experiment [8] deals with MCF7. In words: Induction of apoptosis in human MCF7 cells assessed as increase in Bax level at 2.9 uM after 24 hrs by immunoblot analysis relative to control. Type of experiment: functional. Summed up:
as §2

In experiment [9] the test system is MCF7. In words: Induction of vacuolization in human MCF7 cells assessed as increase in LAMP1 expression at 8.7 uM by Western blot analysis relative to control. Type of experiment: functional. Summed up:
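Lysates were cleared, run on SDS-PAGE and blotted to PVDF, then probed for LAMP1. Blocking was 5% milk in PBS, primary antibody overnight at 4 °C, secondary 1 h at room temperature. Blots were stripped, reprobed for β-actin, and densitometry was corrected for loading.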

Experiment [10] deals with MCF7. In words: Antiproliferative activity against human MCF7 cells assessed as reduction in cell growth in presence of early autophagy inhibitor, wortmannin by MTT assay. Type of experiment: functional, cell-based. On the technique in general: Formazan colour is commonly taken as a measure of viable cells.
Experiment [11] has as its system MCF7. Briefly: Induction of endocytosis in human MCF7 cells at 2.9 to 8.7 uM after 24 hrs by lucifer yellow staining based fluorescence microscopic analysis. Type of experiment: functional, cell-based. Put shortly:
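MCF-7 cells treated 24 h with 2.9 or 8.7 μM derivative, stained with 75 μM Lucifer Yellow, washed, and examined by fluorescence microscopy at 1000×.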

Experiment [12] deals with MCF7. Briefly: Antiproliferative activity against human MCF7 cells assessed as reduction in cell viability at 8.7 uM after 24 hrs in presence of 50 uM dynamin inhibitor, dynasore by MTT assay relative to control. Type of experiment: functional, cell-based.
In experiment [13] the test system is MCF7. In words: Induction of vacuolization in human MCF7 cells at 8.7 uM after 24 to 48 hrs in presence of early autophagy inhibitor, wortmannin by TEM analysis. Type of experiment: functional, cell-based.

With `CC(=O)c1c(O)c(C)c(O)c2c1OC1=Cc3onc(C)c3C(=O)[C@]12C`, the Activity in experiment [1] came to 75.7%; in experiment [2], 7.25%; in experiment [3], 14.65%. Besides, the inhibition result in [4], in experiment [10] and in [12] was “Active” each time. For the same molecule, the “fold change (FC)” value in experiment [5] was 2; in experiment [6] it was 3; in experiment [7], 4.1; in experiment [8], 1.3; in [9], 5.1. Moreover, the outcome in experiment [11] and in experiment [13] was Active.

`CC(=O)c1c(O)c(C)c(O)c2c1OC1=Cc3onc(C)c3C(=O)C12C` (racemic): the Activity was found to be 75.45% in experiment [1], 8.35% in experiment [2] and 14.02% in [3]. For the same molecule, the inhibition result in [4], in [10] and in experiment [12] was “Active” each time. Besides, the “fold change (FC)” value stood at 2 in experiment [5]; 3 in experiment [6]; 4.5 in experiment [7]; 1.02 in [8]; 1.8 in experiment [9]. For the same molecule, the outcome in experiment [11] and in experiment [13] was Active.
